Activity calls are given as the source filed them.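 How the source made its calls: active means IC50 of 10 µM or lower; inactive means IC50 above 10 µM.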

The target in this test is ADP-ribosylation factor GTPase-activating protein 1 (Rattus norvegicus) (UniProt Q62848). The test is described as follows: rat ARFGAP1 inhibitor potency curves, late-stage follow-up, biochemical, fluorescence polarization, round 000 (AID 743243). The note with it: ARFGAP1-stimulated ARF1 GTP hydrolysis, GDP fluorescence polarization. In a few lines:
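Test system – purified His6-tagged rat Arfgap1 GAP domain (residues 1-136) · Doses – triplicate series, top 165 µM · Schedule – 20 min enzyme-compound preincubation, then 120 min GTPase reaction, 25 °C · Signal – FP GDP tracer-antibody displacement, 620/688 nm · Controls – wells without Arfgap1 as full-inhibition reference · Replicates – each compound dose series run in triplicate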
In general terms: In fluorescence polarisation assays a small probe gives low polarisation when free and higher when bound to something large.

Sequence of ADP-ribosylation factor GTPase-activating protein 1 (Rattus norvegicus) (Q62848 1-136 limits assumed): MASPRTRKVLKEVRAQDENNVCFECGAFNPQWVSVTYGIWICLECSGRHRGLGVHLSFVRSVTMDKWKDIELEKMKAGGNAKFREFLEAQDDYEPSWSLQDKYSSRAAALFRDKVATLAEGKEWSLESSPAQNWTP

Consider `Cc1ccc(N2C(=O)c3ccc(C(=O)OCC(=O)C(C)(C)C)cc3C2=O)cc1`, for which the IC50 – broadly, the midpoint of a concentration-inhibition curve – was > 165 µM (inactive).

For `CC(C)(C)NC(=O)c1ccc2c(c1)C(=O)N(c1ccccc1-c1ccccc1)C2=O`, the IC50 is > 165 µM (inactive). For `COc1ccc(CNc2nc3c(-c4cccc(F)c4)nnn3c3cc(Cl)ccc23)cc1` the value was > 165 µM (inactive); for `Fc1cccc(-c2nnn3c2nc(NCCc2ccc(Cl)cc2)c2ccccc23)c1`, > 165 µM (inactive); for `COc1ccccc1N1C(=O)c2ccc(C(=O)OCC(=O)c3ccc(Br)cc3)cc2C1=O`, > 165 µM (inactive). The same measure for `O=C(NCC1CCCO1)c1ccc2c(c1)C(=O)N(c1ccccc1-c1ccccc1)C2=O` (stereo not drawn): > 165 µM (inactive); for `Cc1ccc(C(=O)COC(=O)c2ccc3c(c2)C(=O)N(c2cccc4ncccc24)C3=O)cc1`: > 165 µM (inactive); for `CCOCCCNC(=O)c1ccc2c(c1)C(=O)N(c1ccc(Cn3cncn3)cc1)C2=O`: > 165 µM (inactive). For `O=C(COC(=O)c1ccc2c(c1)C(=O)N(c1cccc(Cl)c1Cl)C2=O)c1ccccc1`, the IC50 was > 165 µM (inactive). In the case of `NS(=O)(=O)c1ccc(CCNc2nc3c(-c4cccc(C(F)(F)F)c4)nnn3c3ccccc23)cc1`, the half-maximal inhibitory concentration (IC50) is 6.9 µM.

Regarding `O=C(COC(=O)c1ccc2c(c1)C(=O)N(c1cc(C(F)(F)F)ccc1Cl)C2=O)c1ccccc1`, the IC50 is > 165 µM (inactive). In the case of `Fc1cccc(-c2nnn3c2nc(NCCc2ccccc2)c2ccccc23)c1`, the IC50 was > 165 µM (inactive).

Consider `O=C1c2cc(Cl)c(Cl)cc2C(=O)N1c1cccc2ncccc12`, for which the IC50 is > 165 µM (inactive). With `Cc1ccc(C(=O)C(C)OC(=O)c2ccc3c(c2)C(=O)N(c2cccc(Cl)c2Cl)C3=O)cc1` (stereo not drawn), the IC50 is > 165 µM (inactive).

With `COc1ccccc1Oc1ccc2c(c1)C(=O)N(c1cccc3ncccc13)C2=O`, the IC50 was > 165 µM (inactive). Turning to `O=C(NCc1ccco1)c1ccc2c(c1)C(=O)N(c1ccc(C(=O)c3ccccc3)cc1)C2=O`, the IC50 was > 165 µM (inactive).

As to `O=C(COC(=O)c1ccc2c(c1)C(=O)N(c1cccc(C(F)(F)F)c1)C2=O)c1ccc(Cl)cc1`, the IC50 was > 165 µM (inactive). For `O=C1c2ccccc2C(=O)N1c1cccc2ncccc12` the value was > 165 µM (inactive); for `COc1cccc(C(=O)COC(=O)c2ccc3c(c2)C(=O)N(c2cccc(C(F)(F)F)c2)C3=O)c1`, > 165 µM (inactive); for `O=C1c2ccc(Oc3ccc(Br)cc3)cc2C(=O)N1c1cccc2ncccc12`, “inactive”. On to `NS(=O)(=O)c1ccc(CCNc2nc3c(-c4cccc(F)c4)nnn3c3ccccc23)cc1`, for which the IC50 result is “inactive”. As to `O=C(COC(=O)c1ccc2c(c1)C(=O)N(c1cccc(Cl)c1Cl)C2=O)c1ccc(F)cc1`, the IC50 was > 165 µM (inactive). For `Cc1ccc(N2C(=O)c3ccc(C(=O)OCC(=O)c4ccccc4)cc3C2=O)c(C)c1` the value was > 165 µM (inactive). For `O=C(COC(=O)c1ccc2c(c1)C(=O)N(c1ccccc1Cl)C2=O)c1ccc(Br)cc1` the value was > 165 µM (inactive). As for `COc1ccc(CNc2nc3c(-c4cccc(F)c4)nnn3c3ccccc23)cc1`, the IC50 result was “inactive”. With `Cc1cccc(-c2nnn3c2nc(NCCc2ccc(S(N)(=O)=O)cc2)c2ccccc23)c1`, the IC50 result was “inactive”.

`Cc1ccc(N2C(=O)c3ccc(C(=O)N4CCN(Cc5ccccc5)CC4)cc3C2=O)cc1`: the IC50 was > 165 µM (inactive).

As for `CC(C)CNC(=O)c1ccc2c(c1)C(=O)N(c1ccccc1-c1ccccc1)C2=O`, the IC50 was > 165 µM (inactive). Regarding `O=C(COC(=O)c1ccc2c(c1)C(=O)N(c1cccc3ncccc13)C2=O)c1ccc(Cl)cc1`, the IC50 was 2.13 µM. `O=C(OCC(=O)c1cccs1)c1ccc2c(c1)C(=O)N(c1cccc3ccccc13)C2=O`: the IC50 is > 165 µM (inactive).

Turning to `Cc1cccc(Oc2ccc(N3C(=O)c4ccc(C(=O)OCC(=O)Nc5cccc(C)c5C)cc4C3=O)cc2)c1`, the IC50 is > 165 µM (inactive).

Regarding `NS(=O)(=O)c1ccc(CCNc2nc3c(-c4cccc(Cl)c4)nnn3c3ccccc23)cc1`, the IC50 entry is “inactive”.

On to `O=C(NCCc1nc2ccccc2[nH]1)c1ccc2c(c1)C(=O)N(c1ccc(F)cc1)C2=O`, for which the IC50 is > 165 µM (inactive). For `Cc1ccc(CNc2nc3c(-c4cccc(F)c4)nnn3c3cc(Cl)ccc23)cc1` the value was > 165 µM (inactive).

For the compound `COc1cccc(C(=O)COC(=O)c2ccc3c(c2)C(=O)N(c2ccc(F)cc2)C3=O)c1`, the IC50 was > 165 µM (inactive). Consider `Cc1ccc(N2C(=O)c3ccc(C(=O)N4c5ccccc5CC4C)cc3C2=O)cc1` (stereo not drawn), for which the IC50 is > 165 µM (inactive). Regarding `Cc1cccc(N2C(=O)c3ccc(C(=O)NC4CCCCC4)cc3C2=O)c1C`, the IC50 was > 165 µM (inactive). `CC(CNc1nc2c(-c3cccc(F)c3)nnn2c2ccccc12)c1ccccc1` (stereo not drawn): the IC50 is > 165 µM (inactive). Consider `CCCOC(=O)c1ccc2c(c1)C(=O)N(c1cccc3ccccc13)C2=O`, for which the IC50 was > 165 µM (inactive).

Regarding `COc1ccc(CCNc2nc3c(-c4cccc(F)c4)nnn3c3cc(Cl)ccc23)cc1OC`, the IC50 was > 165 µM (inactive).

In the case of `O=C(NC1CCCCC1)c1ccc2c(c1)C(=O)N(c1ccccc1-c1ccccc1)C2=O`, the IC50 was > 165 µM (inactive). `Fc1cccc(-c2nnn3c2nc(NCc2ccc4c(c2)OCO4)c2ccccc23)c1`: the IC50 was > 165 µM (inactive). Consider `Fc1cccc(-c2nnn3c2nc(NCCc2ccccc2)c2ccc(Cl)cc23)c1`, for which the IC50 was > 165 µM (inactive). As for `Cc1ccc(Oc2ccc3c(c2)C(=O)N(c2cccc4ncccc24)C3=O)cc1C`, the IC50 is > 165 µM (inactive).

Regarding `Cc1cccc(-c2nnn3c2nc(NCCc2ccc(S(N)(=O)=O)cc2)c2ccc(Cl)cc23)c1`, the IC50 entry was “inactive”. For the compound `Cc1ccc(C(=O)COC(=O)c2ccc3c(c2)C(=O)N(c2cccc4ccccc24)C3=O)cc1`, the IC50 is > 165 µM (inactive). The same measure for `NS(=O)(=O)c1ccc(CCNc2nc3c(-c4ccc(Cl)cc4)nnn3c3ccccc23)cc1`: “inactive”; for `O=C(NCC1CCCO1)c1ccc2c(c1)C(=O)N(c1cccc3ccccc13)C2=O` (stereo not drawn): > 165 µM (inactive).

The values above are taken from PubChem BioAssay AID743243 (The Scripps Research Institute Molecular Screening Center, 2013).
